The source of these data is ChEMBL document CHEMBL1142698, “Synthesis and biological evaluation of novel naphthocarbazoles as potential anticancer agents” (J Med Chem, 2005).

Common to all, as to type: functional, cell-based
One assay has as its system HT-29. Nature of the assay: In vitro antiproliferative activity against human colon carcinoma HT-29 cells. In short, it runs like this: (§1)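 Cells from ATCC grown in RPMI 1640 with 10% fetal calf serum, 2 mM L-glutamine, penicillin/streptomycin and 10 mM HEPES (pH 7.4). Continuous exposure to graded concentrations for four doubling times. MTT added, then 4 h at 37 °C, formazan dissolved in DMSO and optical density read. IC50 is the concentration halving optical density versus untreated controls, from nine serial dilutions in duplicate.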

Assay [1] relates to DU-145. Nature of the assay: In vitro antiproliferative activity against human prostate cancer DU145 cells. In short, it runs like this: as §1
In a further assay the test system is L1210. Put plainly: In vitro antiproliferative activity against murine leukemia L1210 cells. To be noted: Mus musculus. The essentials:
as §1

In assay [2] the test system is DU-145. Nature of the assay: In vitro antiproliferative activity against human prostate cancer DU-145 cells. The essentials:
as §1

For the compound `O=C1c2c(c3c4cc(O)ccc4[nH]c3c3cc4ccccc4cc23)C(=O)N1CCNCCO`, the IC50 – broadly, the point on the concentration scale where inhibition reaches its midpoint – in the assay with HT-29 is 3760 nM; with DU-145 [1] it was 630 nM; with L1210, 290 nM.

`CN(C)CCN1C(=O)c2c(c3c4cc(O)ccc4[nH]c3c3cc4ccccc4cc23)C1=O`: the IC50 came out at 108 nM in the assay with DU-145 [1] and 36 nM in the assay on L1210.

With `CN1C(=O)c2c(c3c4ccccc4n(CCN4CCOCC4)c3c3cc4ccccc4cc23)C1=O`, inhibition in the assay with L1210 was half-maximal at 2400 nM (IC50).

As to `O=C1c2c(c3c4ccc(O)cc4[nH]c3c3cc4ccccc4cc23)C(=O)N1CCNCCO`, the IC50 in the assay with HT-29 was found to be 5500 nM; in the assay on DU-145 [1] it was 1110 nM; in the assay on L1210 it was 510 nM.

Consider `CN(C)CCCN1C(=O)c2c(c3c4ccc(O)cc4[nH]c3c3cc4ccccc4cc23)C1=O`, for which the IC50 in the assay on HT-29 came to 1350 nM; in the assay on DU-145 [1] it was 760 nM; in the assay on L1210, 340 nM.

For `CN(C)CCn1c2ccccc2c2c3c(c4cc5ccccc5cc4c21)C(=O)N(C)C3=O`, the IC50 in the assay with DU-145 [1] was 4700 nM; in the assay with L1210 it was 2400 nM.

On to `CN1C(=O)c2c(c3c4ccccc4n(CC(O)CO)c3c3cc4ccccc4cc23)C1=O` (centres undefined), for which the IC50 was found to be 3690 nM in the assay on HT-29, 2310 nM with DU-145 [1] and 1260 nM with L1210.

On to `COC1C(O)[C@@H](O)[C@H](n2c3c(Cl)cccc3c3c4c(c5c6cccc(Cl)c6[nH]c5c32)C(=O)NC4=O)O[C@@H]1CO` (single isomer, unassigned) [REBECCAMYCIN], for which it took 140 nM to reach half-maximal inhibition in the assay on L1210 (IC50).

In the case of `CN1C(=O)c2c(c3c4ccccc4[nH]c3c3cc4ccccc4cc23)C1=O`, the IC50 was 2900 nM with L1210 and 1100 nM in the assay with DU-145 [2].

On to `CN(C)CCCN1C(=O)c2c(c3c4cc(O)ccc4[nH]c3c3cc4ccccc4cc23)C1=O`, for which the IC50 came out at 840 nM with HT-29, 290 nM with DU-145 [1] and 130 nM in the assay with L1210.

As for `CN(C)CCN1C(=O)c2c(c3c4ccc(O)cc4[nH]c3c3cc4ccccc4cc23)C1=O`, the IC50 in the assay with DU-145 [1] came to 250 nM; with L1210, 110 nM.

Regarding `CN(C)CCN1C(=O)c2c(c3c4ccccc4[nH]c3c3cc4ccccc4cc23)C1=O`, the figures for the half-maximal inhibitory concentration (IC50) in the assay on DU-145 [1] and in the assay with L1210 were 290 nM and 210 nM, respectively.

As to `O=C1c2c(c3c4ccc(O)cc4[nH]c3c3cc4ccccc4cc23)C(=O)N1C(CO)CO`, the IC50 is 1340 nM with HT-29, 6.8 nM in the assay on DU-145 [1] and 200 nM with L1210.

For the compound `O=C1c2c(c3c4cc(O)ccc4[nH]c3c3cc4ccccc4cc23)C(=O)N1C(CO)CO`, the IC50 in the assay with HT-29 worked out at 2880 nM; in the assay on DU-145 [1], 2130 nM; with L1210 it was 1190 nM.

Take `CN1C(=O)c2c(c3c4ccc(O[Si](C)(C)C(C)(C)C)cc4[nH]c3c3cc4ccccc4cc23)C1=O`: the figures for the IC50 with DU-145 [1] and with L1210 were 5600 nM and 10100 nM, respectively.

In the case of `C=CCn1c2ccccc2c2c3c(c4cc5ccccc5cc4c21)C(=O)N(C)C3=O`, the IC50 in the assay on HT-29 came out at 65700 nM; with DU-145 [1], 59700 nM; in the assay on L1210 it was 34000 nM.

For the compound `CN1C(=O)c2c(c3c4cc(O)ccc4[nH]c3c3cc4ccccc4cc23)C1=O`, the IC50 with DU-145 [1] was 6800 nM; with L1210, 3900 nM.

For the compound `CN(C)CCOc1ccc2c(c1)[nH]c1c3cc4ccccc4cc3c3c(c21)C(=O)N(C)C3=O`, the IC50 with DU-145 [1] was found to be 4500 nM; with L1210, 1500 nM.

With `CN1C(=O)c2c(c3c4ccc(O)cc4[nH]c3c3cc4ccccc4cc23)C1=O`, the IC50 with DU-145 [1] was found to be 4700 nM; in the assay with L1210 it was 5200 nM.
